ChEMBL document CHEMBL5058577, “EUbOPEN Chemogenomics Library 2 (Multiplex)” (2022)

Test system: Fibroblast
Experiment: Multiplex assay against human fibroblast
Assay type: toxicity, cell-based
Outline: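 Hoechst33342, BioTracker Green Microtubule Cytoskeleton Dye, MitoTracker Red and Annexin V Alexa Fluor 680 were added to live cells at seeding, and imaging on a CQ1 microscope at 37°C and 5% CO2 followed compound addition. Gating by CellPathfinder machine learning separated cells into Hoechst high-intensity objects or normal cells, then normal cells into healthy, pyknosed or fragmented nuclei, then pyknosed cells into mitotic or apoptotic. Per cents of healthy-nucleus cells are reported for the tubulin, mitochondrial-mass and membrane-permeability phenotypes.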

[1] = 12 h, 1 µM, compound concentration 1 uM, replicate 1
[2] = 12 h, 1 µM, compound concentration 1 uM, replicate 2
[3] = 12 h, 10 µM, compound concentration 10 uM, replicate 1
[4] = 12 h, 10 µM, compound concentration 10 uM, replicate 2
[5] = 24 h, 1 µM, compound concentration 1 uM, replicate 1
[6] = 24 h, 1 µM, compound concentration 1 uM, replicate 2
[7] = 24 h, 10 µM, compound concentration 10 uM, replicate 1
[8] = 24 h, 10 µM, compound concentration 10 uM, replicate 2
[9] = 48 h, 1 µM, compound concentration 1 uM, replicate 1
[10] = 48 h, 1 µM, compound concentration 1 uM, replicate 2
[11] = 48 h, 10 µM, compound concentration 10 uM, replicate 1
[12] = 48 h, 10 µM, compound concentration 10 uM, replicate 2

Cc1ccc(C(C)(O)c2nc3ccccc3s2)c(C)c1 (centres undefined)
Population Apoptotic (%) [1]: 50% | Population Fragmented Nuclei (%) [1]: 8% | Population Healthy Nuclei (%) [1]: 78% | Population Hoechst High Intensity Objects (%) [1]: 0% | Population Membrane Permeable-Phenotype (%) [1]: 0% | Population Mitochondria Different-Phenotype (%) [1]: 5% | Population Mitotic Cells (%) [1]: 50% | Population Normal (%) [1]: 99% | Population Pyknosed Nuclei (%) [1]: 12% | Population Tubulin-Different-Phenotype (%) [1]: 29% | Total Cell Count [1]: 125 | Population Apoptotic (%) [2]: 44% | Population Fragmented Nuclei (%) [2]: 22% | Population Healthy Nuclei (%) [2]: 48% | Population Hoechst High Intensity Objects (%) [2]: 5% | Population Membrane Permeable-Phenotype (%) [2]: 3% | Population Mitochondria Different-Phenotype (%) [2]: 6% | Population Mitotic Cells (%) [2]: 56% | Population Normal (%) [2]: 95% | Population Pyknosed Nuclei (%) [2]: 29% | Population Tubulin-Different-Phenotype (%) [2]: 36% | Total Cell Count [2]: 180 | Population Apoptotic (%) [3]: 44% | Population Fragmented Nuclei (%) [3]: 11% | Population Healthy Nuclei (%) [3]: 72% | Population Hoechst High Intensity Objects (%) [3]: 1% | Population Membrane Permeable-Phenotype (%) [3]: 0% | Population Mitochondria Different-Phenotype (%) [3]: 5% | Population Mitotic Cells (%) [3]: 56% | Population Normal (%) [3]: 98% | Population Pyknosed Nuclei (%) [3]: 16% | Population Tubulin-Different-Phenotype (%) [3]: 24% | Total Cell Count [3]: 153 | Population Apoptotic (%) [4]: 22% | Population Fragmented Nuclei (%) [4]: 31% | Population Healthy Nuclei (%) [4]: 43% | Population Hoechst High Intensity Objects (%) [4]: 7% | Population Membrane Permeable-Phenotype (%) [4]: 15% | Population Mitochondria Different-Phenotype (%) [4]: 6% | Population Mitotic Cells (%) [4]: 77% | Population Normal (%) [4]: 92% | Population Pyknosed Nuclei (%) [4]: 25% | Population Tubulin-Different-Phenotype (%) [4]: 60% | Total Cell Count [4]: 149 | Population Apoptotic (%) [5]: 31% | Population Fragmented Nuclei (%) [5]: 13% | Population Healthy Nuclei (%) [5]: 73% | Population Hoechst High Intensity Objects (%) [5]: 0% | Population Membrane Permeable-Phenotype (%) [5]: 2% | Population Mitochondria Different-Phenotype (%) [5]: 7% | Population Mitotic Cells (%) [5]: 68% | Population Normal (%) [5]: 99% | Population Pyknosed Nuclei (%) [5]: 13% | Population Tubulin-Different-Phenotype (%) [5]: 22% | Total Cell Count [5]: 139 | Population Apoptotic (%) [6]: 47% | Population Fragmented Nuclei (%) [6]: 25% | Population Healthy Nuclei (%) [6]: 54% | Population Hoechst High Intensity Objects (%) [6]: 5% | Population Membrane Permeable-Phenotype (%) [6]: 11% | Population Mitochondria Different-Phenotype (%) [6]: 5% | Population Mitotic Cells (%) [6]: 52% | Population Normal (%) [6]: 94% | Population Pyknosed Nuclei (%) [6]: 20% | Population Tubulin-Different-Phenotype (%) [6]: 43% | Total Cell Count [6]: 173 | Population Apoptotic (%) [7]: 55% | Population Fragmented Nuclei (%) [7]: 13% | Population Healthy Nuclei (%) [7]: 74% | Population Hoechst High Intensity Objects (%) [7]: 4% | Population Membrane Permeable-Phenotype (%) [7]: 3% | Population Mitochondria Different-Phenotype (%) [7]: 6% | Population Mitotic Cells (%) [7]: 44% | Population Normal (%) [7]: 95% | Population Pyknosed Nuclei (%) [7]: 12% | Population Tubulin-Different-Phenotype (%) [7]: 24% | Total Cell Count [7]: 152 | Population Apoptotic (%) [8]: 38% | Population Fragmented Nuclei (%) [8]: 27% | Population Healthy Nuclei (%) [8]: 46% | Population Hoechst High Intensity Objects (%) [8]: 6% | Population Membrane Permeable-Phenotype (%) [8]: 12% | Population Mitochondria Different-Phenotype (%) [8]: 9% | Population Mitotic Cells (%) [8]: 61% | Population Normal (%) [8]: 93% | Population Pyknosed Nuclei (%) [8]: 25% | Population Tubulin-Different-Phenotype (%) [8]: 61% | Total Cell Count [8]: 143 | Population Apoptotic (%) [9]: 33% | Population Fragmented Nuclei (%) [9]: 16% | Population Healthy Nuclei (%) [9]: 73% | Population Hoechst High Intensity Objects (%) [9]: 4% | Population Membrane Permeable-Phenotype (%) [9]: 0% | Population Mitochondria Different-Phenotype (%) [9]: 3% | Population Mitotic Cells (%) [9]: 66% | Population Normal (%) [9]: 95% | Population Pyknosed Nuclei (%) [9]: 9% | Population Tubulin-Different-Phenotype (%) [9]: 16% | Total Cell Count [9]: 129 | Population Apoptotic (%) [10]: 50% | Population Fragmented Nuclei (%) [10]: 28% | Population Healthy Nuclei (%) [10]: 57% | Population Hoechst High Intensity Objects (%) [10]: 3% | Population Membrane Permeable-Phenotype (%) [10]: 5% | Population Mitochondria Different-Phenotype (%) [10]: 6% | Population Mitotic Cells (%) [10]: 50% | Population Normal (%) [10]: 96% | Population Pyknosed Nuclei (%) [10]: 14% | Population Tubulin-Different-Phenotype (%) [10]: 39% | Total Cell Count [10]: 174 | Population Apoptotic (%) [11]: 53% | Population Fragmented Nuclei (%) [11]: 22% | Population Healthy Nuclei (%) [11]: 68% | Population Hoechst High Intensity Objects (%) [11]: 7% | Population Membrane Permeable-Phenotype (%) [11]: 2% | Population Mitochondria Different-Phenotype (%) [11]: 6% | Population Mitotic Cells (%) [11]: 46% | Population Normal (%) [11]: 92% | Population Pyknosed Nuclei (%) [11]: 9% | Population Tubulin-Different-Phenotype (%) [11]: 27% | Total Cell Count [11]: 156 | Population Apoptotic (%) [12]: 43% | Population Fragmented Nuclei (%) [12]: 34% | Population Healthy Nuclei (%) [12]: 53% | Population Membrane Permeable-Phenotype (%) [12]: 7% | Population Mitochondria Different-Phenotype (%) [12]: 7% | Population Mitotic Cells (%) [12]: 56% | Population Pyknosed Nuclei (%) [12]: 12% | Population Tubulin-Different-Phenotype (%) [12]: 64% | Total Cell Count [12]: 143

CSCC[C@H](NC=O)C(=O)N[C@@H](CC(C)C)C(=O)N[C@@H](Cc1ccccc1)C(=O)O
Population Fragmented Nuclei (%) [1]: 18% | Population Healthy Nuclei (%) [1]: 69% | Population Mitochondria Different-Phenotype (%) [1]: 3% | Population Tubulin-Different-Phenotype (%) [1]: 26% | Total Cell Count [1]: 182 | Population Fragmented Nuclei (%) [2]: 29% | Population Healthy Nuclei (%) [2]: 51% | Population Mitochondria Different-Phenotype (%) [2]: 4% | Population Tubulin-Different-Phenotype (%) [2]: 39% | Total Cell Count [2]: 175 | Population Mitochondria Different-Phenotype (%) [3]: 5% | Population Tubulin-Different-Phenotype (%) [3]: 24% | Total Cell Count [3]: 112 | Population Fragmented Nuclei (%) [4]: 27% | Population Healthy Nuclei (%) [4]: 39% | Population Hoechst High Intensity Objects (%) [4]: 38% | Population Membrane Permeable-Phenotype (%) [4]: 9% | Population Mitochondria Different-Phenotype (%) [4]: 3% | Population Normal (%) [4]: 61% | Population Tubulin-Different-Phenotype (%) [4]: 35% | Total Cell Count [4]: 315 | Population Healthy Nuclei (%) [5]: 73% | Population Mitochondria Different-Phenotype (%) [5]: 4% | Population Tubulin-Different-Phenotype (%) [5]: 18% | Total Cell Count [5]: 173 | Population Fragmented Nuclei (%) [6]: 35% | Population Healthy Nuclei (%) [6]: 46% | Population Hoechst High Intensity Objects (%) [6]: 7% | Population Mitochondria Different-Phenotype (%) [6]: 9% | Population Normal (%) [6]: 92% | Population Tubulin-Different-Phenotype (%) [6]: 43% | Total Cell Count [6]: 179 | Population Fragmented Nuclei (%) [7]: 19% | Population Membrane Permeable-Phenotype (%) [7]: 3% | Population Mitochondria Different-Phenotype (%) [7]: 7% | Population Tubulin-Different-Phenotype (%) [7]: 25% | Total Cell Count [7]: 107 | Population Healthy Nuclei (%) [8]: 38% | Population Hoechst High Intensity Objects (%) [8]: 32% | Population Mitochondria Different-Phenotype (%) [8]: 10% | Population Normal (%) [8]: 67% | Population Tubulin-Different-Phenotype (%) [8]: 47% | Total Cell Count [8]: 230 | Population Fragmented Nuclei (%) [9]: 16% | Population Healthy Nuclei (%) [9]: 69% | Population Mitochondria Different-Phenotype (%) [9]: 1% | Population Tubulin-Different-Phenotype (%) [9]: 21% | Total Cell Count [9]: 184 | Population Fragmented Nuclei (%) [10]: 36% | Population Healthy Nuclei (%) [10]: 47% | Population Mitochondria Different-Phenotype (%) [10]: 8% | Population Tubulin-Different-Phenotype (%) [10]: 54% | Total Cell Count [10]: 174 | Population Fragmented Nuclei (%) [11]: 18% | Population Mitochondria Different-Phenotype (%) [11]: 4% | Population Tubulin-Different-Phenotype (%) [11]: 24% | Total Cell Count [11]: 110 | Population Healthy Nuclei (%) [12]: 44% | Population Hoechst High Intensity Objects (%) [12]: 29% | Population Membrane Permeable-Phenotype (%) [12]: 4% | Population Mitochondria Different-Phenotype (%) [12]: 1% | Population Normal (%) [12]: 70% | Population Tubulin-Different-Phenotype (%) [12]: 47% | Total Cell Count [12]: 231
